Compound activity as filed in PubChem.
HCT116 bCat-KO: primary screen for growth suppressors in beta-catenin knockout HCT116 cells (colon tumor, human) | HCT116 beta-catenin knockout viability, CellTiter-Glo, 60 h; hits give low values | viability, % at 10 µM | 140,000 compounds, 1.5% hits | AID 818, 2007;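 active means viability at or under a set limit, the compound median less 4 SD, cut at about 6% in these data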;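 further: 0% = Hyamine 1622 control at 20 µM and 100% = untreated cell control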
PTK2B oligo ant: antagonists of Pyk2 self-association, primary screen, Q293 cells, FERM NanoBiT luminescence, HTS. Protein-tyrosine kinase 2-beta (Homo sapiens), Q14289. hits give low values. z-score (the deposit names both 25 µM and 10 µM). 99,000 compounds, 0.83% hits;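 active means Z-score of -3 or lower, scaled per plate to the spread of control and sample wells; inactive means z-score above -3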;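 further: negative z-score means lost luminescence so less FERM oligomerization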
Target sequence (Q14289 whole entry, looked up): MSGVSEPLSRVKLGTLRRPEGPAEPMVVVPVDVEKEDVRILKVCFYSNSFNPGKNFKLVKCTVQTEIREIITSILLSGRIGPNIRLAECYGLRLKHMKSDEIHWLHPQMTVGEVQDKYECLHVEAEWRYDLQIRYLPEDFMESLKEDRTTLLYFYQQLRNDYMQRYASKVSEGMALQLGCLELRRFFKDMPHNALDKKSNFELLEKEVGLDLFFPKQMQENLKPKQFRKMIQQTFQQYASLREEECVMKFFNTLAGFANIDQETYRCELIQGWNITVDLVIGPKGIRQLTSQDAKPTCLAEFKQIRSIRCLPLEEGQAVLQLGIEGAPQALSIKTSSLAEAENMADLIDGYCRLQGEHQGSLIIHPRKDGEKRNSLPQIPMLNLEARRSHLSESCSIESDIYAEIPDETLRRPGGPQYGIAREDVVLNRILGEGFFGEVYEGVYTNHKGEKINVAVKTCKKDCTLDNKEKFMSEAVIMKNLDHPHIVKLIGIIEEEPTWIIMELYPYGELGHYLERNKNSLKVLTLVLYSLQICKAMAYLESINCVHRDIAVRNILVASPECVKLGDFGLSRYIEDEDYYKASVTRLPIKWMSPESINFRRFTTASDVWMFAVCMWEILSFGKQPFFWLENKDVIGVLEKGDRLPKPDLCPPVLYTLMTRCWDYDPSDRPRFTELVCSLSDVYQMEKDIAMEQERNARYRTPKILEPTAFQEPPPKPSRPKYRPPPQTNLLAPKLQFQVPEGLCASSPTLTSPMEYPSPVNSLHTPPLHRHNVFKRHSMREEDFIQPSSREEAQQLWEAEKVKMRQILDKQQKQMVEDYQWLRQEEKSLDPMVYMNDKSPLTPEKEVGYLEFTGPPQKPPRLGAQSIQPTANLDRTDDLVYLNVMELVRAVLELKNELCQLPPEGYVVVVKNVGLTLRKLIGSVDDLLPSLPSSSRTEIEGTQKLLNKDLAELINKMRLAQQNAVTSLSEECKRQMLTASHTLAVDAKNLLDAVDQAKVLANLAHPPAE
Fibroblast inh: antiproliferative effect on LL 47 fibroblasts – human, LL 47 cells, CellTiter-Glo luminescence, primary screen | LL 47 human lung fibroblast viability, ATP luminescence; hits give low values | viability, % at 10 µM | 85,000 compounds, 1.1% hits | AID 719, 2007;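 active means viability at or below 50% in the single dose screen; inactive means viability above 50%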;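 further: compound exposure lasted 72 h before the ATP readout; 100% = median luminescence of untreated cell-only wells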
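Benchmarks: Cell-only wells, no compound | Test system: LL 47 human lung fibroblasts, passage 12 or lower | Input: 1,150 cells/well | Measured by: CellTiter-Glo luminescence measuring cellular ATP | Medium: IMEM, 15% FBS supplement | Schedule: Overnight attachment after seeding, then 72 h compound exposure at 37 °C | Doses: Compound addition at 0.1% DMSO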
H69AR growth 86K: proliferation blockers of H69AR lung cancer cells, primary screen, cell-based, human, 86K library | H69AR lung tumor viability, ATP luminescence, 72 h; hits give low values | AID 598, 2007 | viability, % at 10 µM | 85,000 compounds, 6% hits;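 active means viability at or below 40%; inactive means viability above 40%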;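 further: multidrug resistant small cell line overexpressing MRP-1 efflux transporter; 100% = mean luminescence of untreated control wells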
HUVEC inhibit: inhibitors of HUVEC proliferation, primary screen, cell-based, 384-well; CellTiter-Glo luminescence, 72 h; hits give low values; viability, % at 10 µM (by protocol); 86,000 compounds, 1.1% hits; AID 648, 2007;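 active means viability at or below 30%; inactive means viability above 30%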;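 further: 100% = median luminescence of DMSO-only cell control wells on each plate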
HCT116 PTEN-null: growth suppression of PTEN-null HCT116, primary screen, cell-based, CellTiter-Glo; HCT116 PTEN-null viability, 60 h; hits give low values; viability, % at 10 µM; 140,000 compounds, 1.2% hits; AID 827, 2007;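 active means viability at or below a set limit, 4 SD under the median of all tested compounds, cut at about 3.7% in these data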;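 further: PTEN knockout HCT116 line with beta catenin targeted HCT116 as companion control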
Active calls of the source: *; x = no result given. The entries come from a sample that favours hits as a whole.

SMILES	HCT116 bCat-KO	PTK2B oligo ant	Fibroblast inh	H69AR growth 86K	HUVEC inhibit	HCT116 PTEN-null
O=C(COC(=O)c1n[nH]c2ccccc12)NC(=O)NC12CC3CC(CC(C3)C1)C2	22	-1.4	81	17*	69	1.4*
Cc1cccc(C(C#N)c2nc3ccccc3nc2C(F)(F)F)c1 (stereo not drawn)	x	-1.6	x	x	x	x
COCCn1nnnc1C(c1ccc(OC)c(OC)c1)N1CCN(c2nc3ccccc3s2)CC1 (stereo not drawn)	x	-3.4*	96	x	97	x
CCOC(=O)c1ccc(N=C2C(=S)N(c3ccc(C(=O)OCC)cc3)C(=N)N2/N=C/c2ccccc2)cc1	92	-0.45	92	0.9*	74	94
CN(C)c1cccc(C(=O)N/N=C/c2ccsc2)c1	96	x	x	x	x	87
CN(C)c1ncnc2c1ncn2C1OC(CO)C(O)C1O (stereo not drawn)	5.2*	2.3	41*	6.8*	15*	4
O=C1CC(c2ccccc2)CC2=C1CN(C1CCCCC1)CN2 (stereo not drawn)	29	-0.18	70	23*	71	32
CC(C)CC(CO)N1CCN(C(=O)c2cccc(C(F)(F)F)c2)CCC1=O (stereo not drawn)	102	x	x	x	x	103
Oc1c(CN2CCCCC2)cc(Br)c2cccnc12	1.7*	-0.08	x	x	x	1.4*
Cc1ccc(C2CC(C(F)(F)F)n3nc(C(=O)NCc4c(C)nn(C)c4C)c(Cl)c3N2)cc1 (stereo not drawn)	71	-3.5*	x	x	x	51
COCCOC(=O)c1[nH]c2c(c1C)C(=O)CC(c1ccc(N(C)C)cc1)C2 (stereo not drawn)	82	1	89	87	87	86
Nc1c(C(=O)Nc2ccc(S(=O)(=O)N3CCCC3)cc2)sc2nc3cc4c(cc3cc12)CCC4	5.8*	x	x	x	x	1.5*
O=C(CC(SCCO)c1ccc2c(c1)OCO2)c1ccco1 (stereo not drawn)	107	0.14	87	16*	85	95
COc1ccc(OCC#CCNC(C)(C)C)cc1	107	-0.82	98	80	94	115
COc1ccc(N(CC(=O)Nc2cc(C)ccc2OC)S(=O)(=O)c2c(C)noc2C)cc1	31	-2	82	13*	59	34
C=CCn1c(SCC(=O)c2c(N)n(C)c(=O)n(C)c2=O)nc2sc(C)c(C)c2c1=O	99	1.6	x	x	x	94
COc1ccc2[nH]c(=O)c(CN(Cc3ccco3)C(c3nnnn3Cc3ccccc3)C(C)C)cc2c1 (stereo not drawn)	6	0.06	79	47	58	3.1*
Cc1ccc(-c2nc(N/N=C/c3ccccc3[N+](=O)[O-])c3ccccc3n2)cc1	97	-0.35	x	x	x	92
COc1ccccc1C(=O)NNC(=S)NC(=O)c1ccco1	11	x	x	x	x	13
Oc1ccccc1-c1cc(-c2ccc3c(c2)OCCO3)n[nH]1	23	-1.7	81	17*	49	43
O=C(Cn1cnc2ccccc2c1=O)c1ccc2ccccc2c1	104	0.18	107	111	86	87
Cc1cc(NCCCN2CCOCC2)n2nc(C)c(-c3ccc(F)cc3)c2n1	70	0.95	80	15*	73	67
COc1ccc(Nc2nc(C(F)(F)F)nc(C)c2C#N)cc1	95	-0.22	x	x	x	95
O=C(Nc1cccnc1)c1ccccc1F	104	1.7	104	96	96	99
COc1cccc(C(=O)Cn2c(Br)nc3c2c(=O)n(C)c(=O)n3C)c1	32	0	92	88	107	69
SMILES	HCT116 bCat-KO	PTK2B oligo ant	Fibroblast inh	H69AR growth 86K	HUVEC inhibit	HCT116 PTEN-null
NC(=O)NC(=O)CSc1nc(-c2ccccc2)c(-c2ccccc2)n1CC1CCCO1 (stereo not drawn)	96	0.06	95	36*	112	88
CCCCN1C(=O)CN(CCc2ccccc2)C(=O)C1c1ccc(OC)cc1 (stereo not drawn)	92	-0.37	92	38*	104	87
CCn1c(N)c(C(=O)Nc2ccccc2C(=O)OC)sc1=S	98	0.35	95	67	78	85
Cn1c(Cn2cnc3ccccc32)nnc1SCc1ccccc1	89	1.3	97	x	92	95
Cn1c(=O)cc(SCC(=O)NCc2ccco2)c2ccccc21	90	-0.08	88	108	90	98
O=C(NN1C(=O)C2C3CCC(O3)C2C1=O)c1ccco1 (stereo not drawn)	106	x	x	x	x	102
